The text below walks through data of ChEMBL document CHEMBL1138201, “Development and characterization of biphenylsulfonamides as novel inhibitors of bone resorption” (J Med Chem, 2006).

One test has as its system J774. The test can be described thus: Inhibition of mouse J774 cell survival by alamar blue viability assay. The class given is functional, cell-based. Put shortly: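 J774 cells were seeded at 10⁴ per well in […] with 10% FCS and penicillin/streptomycin and grown overnight. Compounds were then added for 48 h. Alamar Blue was added for a further 3 h and viability was read as fluorescence (ex 530, em 590 nm). There were at least three independent experiments, n = 5 each, and IC₅₀ was fitted.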

Test [1] is filed under the species Homo sapiens. Description: Inhibition of TNF-alpha-activated NF-kappaB.
The species named for test [2] is Homo sapiens. The test can be described thus: Inhibition of RANKL-activated NF-kappaB.
The test system of test [3] is Osteoclast. Description: Inhibition of mouse osteoclast survival. Type of test: functional, cell-based. Put shortly: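 Mouse bone marrow from femora and tibiae was grown 3 days with 100 ng/mL M-CSF. Adherent cells were seeded on dentine slices (4 × 10⁴ cells/mL) with 100 ng/mL RANKL and 25 ng/mL M-CSF for 7 days. Compounds were present for 72 h from day 4. TRAcP-positive cells with ≥3 nuclei were counted as % of vehicle. Three experiments, n = 5 each.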

Test [4] concerns Osteoclast. The test can be described thus: Apoptosis of osteoclast at 5 to 20 uM. Type of test: functional, cell-based. Particulars: Homo sapiens.
A further test relates to Macrophage. The test can be described thus: Apoptosis of macrophage at 5 to 20 uM. Type of test: functional, cell-based. Particulars: Homo sapiens.
A further test concerns Osteoblast. Description: Effect on apoptosis of osteoblast. The class given is functional, cell-based. Particulars: Homo sapiens.
The test system of another test is Hepatocyte. Description: Effect on apoptosis of hepatocyte. The class given is functional, cell-based. Particulars: Homo sapiens.
Another test concerns Mus musculus. The test can be described thus: Inhibition of ovariectomy-induced bone loss in C57/BL6 mouse at 5 mg/kg/day, ip. The class given is functional, organism-based. A digest of the protocol: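 Nine-week-old female C57/BL6 mice were ovariectomized or sham-operated. Starting 2 days after surgery, they received 5 (mg/kg)/day intraperitoneally in corn oil for 21 days; controls received oil alone. The study ended on day 23. Bone at the right tibial metaphysis was measured by µCT at 5 µm resolution over 200 slices distal to the growth plate. Results are % change from sham, ±SEM, n = 6.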

Molecules are shown by their SMILES. Calls of active or inactive are those of the source. The rule behind the calls is not given here.

With `O=S(=O)(NCCCCO)c1ccc(-c2ccc(C(F)(F)F)cc2)c(F)c1`, the half-maximal inhibitory concentration (IC50) in the test on J774 amounted to 5.5 µM.

`O=S(=O)(NCCCCCCO)c1ccc(-c2ccccc2)cc1` returned an IC50 with J774 of 13 µM. Compound `Cc1ccc(-c2ccc(S(=O)(=O)NCCCCCO)cc2)cc1` returned an IC50 in the test with J774 of 13 µM. This counts as double-digit micromolar. On the same count and under the same terms, in the case of `O=C(O)c1ccc(-c2ccc(S(=O)(=O)NCCCCCO)cc2)cc1` it was 33 µM; in that of `O=S(=O)(NCCCCCO)c1ccc(-c2ccc(Br)cc2)cc1`, 9 µM; in that of `O=S(=O)(NCCCCO)c1ccc(-c2ccccc2C(F)(F)F)cc1`, 6 µM.

For `COc1cc(S(=O)(=O)NCCCCCO)ccc1-c1ccc(F)cc1F`, inhibition in the test with J774 was half-maximal at 33 µM (IC50). As for `O=C(OCCCCO)c1ccc(-c2ccccc2)cc1`, the outcome in the test listed under Homo sapiens [1], in the test filed under Homo sapiens [2], with Osteoclast [4] and with Macrophage was Active. Besides, the IC50 in the test on Osteoclast [3] was 9 µM; with Osteoblast, greater than 100 µM; with Hepatocyte, greater than 200 µM. The compound `O=S(=O)(NCCCCO)c1ccc(-c2ccc(Br)cc2)cc1` yielded an IC50 in the test with J774 of 8 µM. This counts as single-digit micromolar. `O=S(=O)(NCCCCO)c1ccc(-c2ccccc2)cc1`: the outcome in the test listed under Homo sapiens [1] and in the test filed under Homo sapiens [2] was Active. In addition, the half-maximal inhibitory concentration (IC50) was 18 µM with J774 and 8 µM in the test with Osteoclast [3]. In the case of `O=S(=O)(NCCCCO)c1ccccc1-c1ccc(F)cc1`, the IC50 in the test with J774 was greater than 50 µM. In the test with J774, `O=S(=O)(NCCCCO)c1ccc(-c2ccc(C(F)(F)F)cc2)cc1F` registered an IC50 of 5 µM.

In the test with J774, `O=S(=O)(NCCCCCO)c1ccc(-c2ccc(F)cc2F)cc1` showed an IC50 of 4.5 µM.

In the test with J774, `O=S(=O)(NCCCCO)c1cccc(-c2ccc(C(F)(F)F)cc2)c1` returned an IC50 greater than 50 µM. The same measure, in the same setting: in the case of `CSc1ccc(-c2ccc(S(=O)(=O)NCCCCO)cc2)cc1` it was 35 µM; in that of `CC(=O)c1ccc(-c2ccc(S(=O)(=O)NCCCCCO)cc2)cc1`, 11 µM. Consider `O=S(=O)(NCCCCCO)c1ccc(-c2ccc(Cl)cc2Cl)cc1`, for which the IC50 in the test on J774 is 2.5 µM.

`O=S(=O)(NCCCCO)c1ccc(-c2ccc(F)cc2F)c(C(F)(F)F)c1`: the half-inhibitory concentration (IC50) in the test with J774 turned out to be 0.7 µM. On the same count and under the same terms, then `Cc1cccc(-c2ccc(S(=O)(=O)NCCCCO)cc2)c1`, with 28 µM. In the test with J774, `CN(C)c1ccc(-c2ccc(S(=O)(=O)NCCCCCO)cc2)cc1` had an IC50 of 32 µM. For `O=S(=O)(NCCCCCO)c1ccc(-c2ccc(C(F)(F)F)cc2C(F)(F)F)cc1`, half-maximal inhibition in the test on J774 (IC50) was put at 2 µM. In the test with J774, `Nc1ccccc1-c1ccc(S(=O)(=O)NCCCCO)cc1` gave an IC50 of 24 µM. This IC50 lies about 12-fold higher than the previous one. With `O=S(=O)(NCCCCCO)c1ccc(-c2ccc(F)c(F)c2)cc1`, in the test with J774, half-maximal inhibition (IC50) required 16 µM. As for `O=S(=O)(NCCCO)c1ccc(-c2ccccc2)cc1`, the IC50 in the test on J774 is greater than 50 µM.

For `O=S(=O)(NCCCCCO)c1ccc(-c2ccc(-c3ccccc3)cc2)cc1`, in the test on J774, the IC50 turned out to be 33 µM. In the test with J774, `O=S(=O)(NCCCCO)c1ccc(-c2ccc(C(F)(F)F)cc2)cc1` yielded an IC50 of 5 µM. Still for that read-out and setting: then `O=[N+]([O-])c1ccccc1-c1ccc(S(=O)(=O)NCCCCO)cc1`, with 2 µM; and `O=S(=O)(NCCCCO)c1ccc(-c2ccccc2I)cc1`, with 5.5 µM; and `O=S(=O)(NCCCCO)c1ccc(-c2ccc(F)cc2)cc1`, with 8 µM. Same read-out and setting: in the case of `O=S(=O)(NCCCCO)c1ccc(-c2ccc(Br)cc2F)cc1` it was 3 µM. Compound `Cc1cc(S(=O)(=O)NCCCCO)ccc1-c1ccc(F)cc1` returned an IC50 in the test with J774 of 2.5 µM. The same measure, in the same setting: in the case of `O=S(=O)(NCCCCCO)c1ccc(-c2ccc(O)cc2)cc1` it was 21 µM; in that of `O=S(=O)(NCCCCCO)c1ccc(-c2ccccc2)cc1`, 18 µM.

Take `Cc1cc(S(=O)(=O)NCCCCO)ccc1-c1ccc(F)cc1F`: the result in the test filed under Homo sapiens [1], in the test listed under Homo sapiens [2] and with Mus musculus was Active. In addition, the half-maximal inhibitory concentration (IC50) in the test with J774 was determined as 0.8 µM; in the test with Osteoclast [3], 0.15 µM. Compound `N#Cc1ccc(-c2ccc(S(=O)(=O)NCCCCCO)cc2)cc1` showed an IC50 in the test on J774 of 12 µM. This lies in the double-digit micromolar range.

In the test on J774, `O=[N+]([O-])c1cccc(-c2ccc(S(=O)(=O)NCCCCO)cc2)c1` yielded an IC50 of 33 µM. This IC50 lies about 2.8-fold higher than the previous one. The same measure, in the same setting: in the case of `O=S(=O)(NCCCCO)c1ccc(-c2ccc(OC(F)(F)F)cc2)cc1` it was 8 µM; in that of `O=S(=O)(NCCCCO)c1ccc(-c2ccccc2)cc1C(F)(F)F`, 4.5 µM; in that of `COc1ccccc1-c1ccc(S(=O)(=O)NCCCCCO)cc1`, 31 µM.
